In ChEMBL document CHEMBL1123990, “The in vitro dental plaque inhibitory properties of a series of N-[1-alkyl-4(1H)-pyridinylidene]alkylamines” (1988) one finds CC, PBI and MBC data, which are given here for 14 compounds.

Structures are written as SMILES. ≈ marks a conversion by molar mass, not a printed value. Calls of active or inactive are those of the source.

The test system of experiment [1] is Actinomyces viscosus. The experiment is described as follows: Chlorohexidine coefficient for Actinomyces viscosus M-100. The format is functional. The essentials: (§1)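 Hydroxylapatite-grown plaques were exposed once daily for 2 min to varying concentrations of agent until the organisms were killed. The highest level tested was 0.2% w/v for 5 days. Tests were run in duplicate. PBI is the concentration (mM) × duration (min) × frequency (days) needed for plaque kill. CC is the chlorhexidine PBI divided by the test-agent PBI.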

In experiment [2] the test system is Actinomyces viscosus. The experiment is described as follows: Plaque bactericidal index against Actinomyces viscosus M-100 measured as chlorohexidine coefficient. The format is functional. The essentials: as §1
In experiment [3] the test system is Streptococcus sobrinus. The experiment is described as follows: Minimal bactericidal concentration against Streptococcus sobrinus 6715-13. In kind it is functional. The essentials: (§2)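 Plaques were grown on standardized ceramic hydroxylapatite plates and immersed once in agent for 30 min. They were rinsed with sterile distilled water, moved to fresh broth and incubated anaerobically at 37 °C. Kill meant no further culture acid production, no turbidity change, and no growth when 48-h post-treatment plaque samples were subcultured. Tests were run in duplicate.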

For experiment [4], the system named is Streptococcus sobrinus. The experiment is described as follows: Plaque bactericidal index against Streptococcus sobrinus 6715-13 measured as chlorohexidine coefficient. The format is functional. The essentials:
as §1

Experiment [5] concerns Streptococcus sobrinus. The experiment is described as follows: Chlorohexidine coefficient for Streptococcus sobrinus 6715-13. In kind it is functional. The essentials: as §1
The test system of experiment [6] is Actinomyces viscosus. The experiment is described as follows: Plaque bactericidal index against Actinomyces viscosus M-100 measured as chlorohexidine coefficient; not bactericidal at highest concentration tested (0.2% w/v, 2min, 5 days). The format is functional, organism-based. The procedure, abridged: as §1
Experiment [7] deals with Streptococcus sobrinus. The experiment is described as follows: Minimal bactericidal concentration against d Streptococcus sobrinus 6715-13; Not active at 20 mM. The format is functional, organism-based. The procedure, abridged: as §2
In experiment [8] the test system is Streptococcus sobrinus. The experiment is described as follows: Plaque bactericidal index against Streptococcus sobrinus 6715-13 measured as chlorohexidine coefficient; d=Not bactericidal at highest concentration tested (0.2% w/v, 2min, 5 days). In kind it is functional, organism-based. The procedure, abridged: as §1
Experiment [9] relates to Streptococcus sobrinus. The experiment is described as follows: Minimal bactericidal concentration against Streptococcus sobrinus 6715-13. The format is functional. The procedure, abridged:
as §2

The subject of experiment [10] is Actinomyces viscosus. The experiment is described as follows: Plaque bactericidal index against Actinomyces viscosus M-100 measured as chlorohexidine coefficient; d=Not bactericidal at highest concentration tested (0.2% w/v, 2min, 5 days). The format is functional, organism-based. The procedure, abridged:
as §1

In general, MBC refers to the smallest concentration meeting the test's criterion for killing. Turning to `Br.CCCCCCCCCN=c1ccn(CCCCCCC)cc1`, the values for the CC in [1] and in [5] were 1.9 and 2.5, respectively. In addition, the PBI in [2] and in experiment [4] was 10 each time. The MBC in experiment [3] came out at 1250 µM.

As to `CCCCCCCCN=c1ccn(CCCCCCCCCCn2ccc(=NCCCCCCCC)cc2)cc1` [OCTENIDINE], the CC in [1] and in experiment [5] was 1 throughout. Moreover, the PBI in experiment [2] came to 19.2; in [4], 25.6. This compound registered an MBC in experiment [3] of 3200 µM (≈ 1760 µg/mL).

On to `CCCCCCCCCCCCN=c1ccn(C)cc1.I`, for which the CC in [1] amounted to 1; in experiment [5], 2.1. In addition, the figures for the PBI in experiment [2] and in [4] were 19.2 and 12.4, respectively. In experiment [3], this compound displayed an MBC of 1240 µM.

For `Br.CCCCCCCCn1ccc(=NCC(CC)CCCC)cc1` (centres undefined), the CC came out at 1.9 in [1] and 2.5 in experiment [5]. Also, the PBI in experiment [2] and in experiment [4] was 10 in each case. In [3], the MBC turned out to be 1250 µM.

For `CCCCCCCCCCN=c1ccn(CCCCC)cc1.Cl`, the CC in experiment [1] came to 3.2; in experiment [5], 8.5. The PBI in experiment [2] stood at 5.9; in experiment [4], 3. This compound also came in with an MBC in experiment [3] of 290 µM.

With `CCCCCCCCCn1ccc(=NCCCCCC)cc1.Cl`, the CC is given as 2.2 in [1] and 8.8 in [5]. Moreover, the PBI is 8.8 in [2] and 2.9 in experiment [4]. Moreover, the MBC in experiment [3] was found to be 290 µM.

In the case of `Br.CCCCCCCCn1ccc(=NCCCCCCC)cc1`, the CC amounted to 1.8 in experiment [1] and 2.5 in experiment [5]. In addition, the PBI in experiment [2] and in experiment [4] was 10.4 each time. Also, the MBC in experiment [3] is 1300 µM.

Regarding `CCCCCCCCN=c1ccn(Cc2ccc(Cl)cc2)cc1.Cl`, the figures for the CC in [1] and in [5] were 3.6 and 2.3, respectively. Further, the PBI in experiment [2] turned out to be 5.4; in experiment [4], 10.9. Moreover, in experiment [3], the MBC stood at 270 µM.

As for `CCCCCCCCn1ccc(=NCCCCCC)cc1.Cl`, the results for the CC in experiment [1] and in experiment [5] were 6.4 and 5.6, respectively. Besides, the PBI in experiment [2] is 3; in experiment [4] it was 4.6. The compound also yielded an MBC in [3] of 310 µM.

Turning to `CN=c1ccn(C)cc1`, the PBI result in experiment [6] and in experiment [8] was “Not bactericidal” each time. Further, in [7], the MBC result was “inactive”.

Take `CCCCCCCn1ccc(=NCCCCCC)cc1.Cl`: the CC in experiment [1] is on record as 3; in [5] it was 2. For the same compound, the values for the PBI in experiment [2] and in experiment [4] were 6.4 and 12.8, respectively. The compound further came in with an MBC in [9] of 1600 µM.

`Br.CCCCCCCCN=c1ccn(CC(CC)CCCC)cc1` (centres undefined): the CC in experiment [1] is recorded as 1.5; in experiment [5], 2. Besides, the PBI in experiment [2] and in experiment [4] was 12.5 in each case. In experiment [3], this compound returned an MBC of 1250 µM.

In the case of `CCCCCCCCCCCCCCN=c1ccn(Cc2ccccc2)cc1`, the PBI entry in experiment [10] and in experiment [8] was “Not bactericidal” throughout. The compound further displayed an MBC in experiment [3] of 240 µM (≈ 91.3 µg/mL).

Consider `CCCCCCN=c1ccn(CCCCCC)cc1`, for which the PBI result in [10] and in experiment [8] was “Not bactericidal” throughout. Also, in [3], the MBC amounted to 1580 µM (≈ 415 µg/mL).
